Measured values taken from ChEMBL document CHEMBL4665866, “Generation, optimization and characterization of novel anti-prion compounds” (Bioorg Med Chem, 2020).

Test system: not listed separately
Assay: Anti-prion activity against 22L prion protein in mouse N2a cells by Western blotting analysis
Assay type: cell-based

| Compound | IC50 [µM] |
| --- | --- |
| OC1(C#Cc2ccccc2)CCCCC1NCc1ccccc1 (racemic) | 8.25 |

Test system: not listed separately
Assay: Anti-prion activity against Scrapie prion protein in mouse N2a-FK cells after 48 hrs by immunoblotting analysis
Assay type: cell-based
Procedure, shortened: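 N2a cells persistently infected with FK-1 prion strain, seeded overnight at 37 °C, then exposed to compound at 1, 5 and 10 µM for 48 h. Lysates digested with 20 μg/mL proteinase K at 37 °C for 30 min, run on 15% SDS-PAGE, and western blotted. PrP^Sc band intensity was plotted against concentration and fitted to a Boltzmann sigmoid for IC50. Mean ± SD from at least three experiments.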

| Compound | IC50 [µM] |
| --- | --- |
| O[C@@]1(C#Cc2ccc(F)cc2)CCCC[C@@H]1NCC1CCCCC1 (racemic) | 5.6 |
| O[C@@]1(C#Cc2ccccc2)CCCC[C@@H]1NCC1CCCCC1 (racemic) | 4.7 |

Test system: not listed separately
Assay: Anti-prion activity against RML prion protein in mouse N2a cells by Western blotting analysis
Assay type: cell-based

| Compound | IC50 [µM] |
| --- | --- |
| OC1(C#Cc2ccccc2)CCCCC1NCc1ccccc1 (racemic) | 3.21 |

Test system: N2a
Assay: Anti-prion activity against Scrapie prion protein in mouse N2a-FK cells assessed as residual activity at 10 uM after 48 hrs by immunoblotting analysis relative to control
Assay type: cell-based
Procedure, shortened: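 FK-1-infected N2a cells were seeded overnight at 37 °C, then exposed to 10 µM compound for 48 h. Lysates were treated with 20 μg/mL proteinase K at 37 °C for 30 min, then 15% SDS-PAGE and western blot for PrP^Sc. PrP^Sc ratio is % of solvent-treated control (100%), Tukey-Kramer comparison, mean ± SD.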

| Compound | Activity [%] |
| --- | --- |
| Cc1cccc(C#C[C@]2(O)CCCC[C@@H]2NCc2ccccc2)c1 | 93.7 |
| Cc1cccc(CN[C@H]2CCCC[C@@]2(O)C#Cc2ccccc2)c1 | 84.8 |
| O=C1O[C@@]2(C#Cc3ccccc3)CCCC[C@@H]2N1Cc1ccccc1 | 68.4 |
| OC(C#Cc1ccccc1)CNCc1ccccc1 (centres undefined) | 120 |
| O[C@@]1(/C=C/c2ccccc2)CCCC[C@@H]1NCc1ccccc1 | 81.6 |
| O[C@@]1(C#Cc2ccccc2)CCCC[C@@H]1NCc1ccccc1 | 100 |
| C(#C[C@@]12CCCC[C@@H]1N2Cc1ccccc1)c1ccccc1 (mixture of isomers) | 96.7 |
| O[C@@]1(C#Cc2ccccc2)CCCC[C@@H]1NCc1ccccc1F (mixture of isomers) | 68.6 |
| O[C@@]1(C#Cc2ccc(F)cc2)CCCC[C@@H]1NCC1CCCCC1 (racemic) | 35.5 |
| OC1(C#Cc2ccccc2)CCCCC1NCc1ccccc1 (racemic) | 85.8 |
| O[C@@]1(C#Cc2ccccc2)CCCC[C@@H]1NCC1CCCCC1 (racemic) | 32.7 |
| CC(C)(C)OC(=O)N1CC[C@@](O)(C#Cc2ccccc2)[C@@H](NCc2ccccc2)C1 (racemic) | 108 |
| CCOC(=O)CN(Cc1ccccc1)[C@H]1CCCC[C@@]1(O)C#Cc1ccccc1 (racemic) | 76.1 |
| COC(=O)c1ccc(C#C[C@]2(O)CCCC[C@@H]2NCc2ccccc2)cc1 (racemic) | 84.8 |
| COC(=O)c1cccc(C#C[C@]2(O)CCCC[C@@H]2NCc2ccccc2)c1 (racemic) | 83.7 |
| COC(=O)c1ccccc1C#C[C@]1(O)CCCC[C@@H]1NCc1ccccc1 (racemic) | 103 |
| COc1ccc(C#C[C@]2(O)CCCC[C@@H]2NCc2ccccc2)cc1 (racemic) | 75.7 |
| COc1ccc(CN[C@H]2CCCC[C@@]2(O)C#Cc2ccccc2)cc1 (racemic) | 83.3 |
| Cc1ccc(C#C[C@]2(O)CCCC[C@@H]2NCC2CCCCC2)cc1 (racemic) | 75.2 |
| Cc1ccc(CN[C@H]2CCCC[C@@]2(O)C#Cc2ccccc2)cc1 (racemic) | 75.5 |

| Compound | Activity [%] |
| --- | --- |
| N[C@H]1CCCC[C@@]1(O)CCc1ccccc1 (racemic) | 88 |
| O=C(N[C@H]1CCCC[C@@]1(O)CCc1ccccc1)c1ccccc1 (racemic) | 126 |
| O=S(=O)(N[C@H]1CCCC[C@@]1(O)CCc1ccccc1)c1ccccc1 (racemic) | 112 |
| OC1(CN[C@H]2CCCC[C@@]2(O)C#Cc2ccccc2)CCCCC1 (racemic) | 77.5 |
| O[C@@]1(C#Cc2ccc(Cl)cc2)CCCC[C@@H]1NCc1ccccc1 (racemic) | 77.5 |
| O[C@@]1(C#Cc2ccc(F)cc2)CCCC[C@@H]1NCc1ccccc1 (racemic) | 95.1 |
| O[C@@]1(C#Cc2cccc(F)c2)CCCC[C@@H]1NCc1ccccc1 (racemic) | 74.5 |
| O[C@@]1(C#Cc2ccccc2)CCCCC[C@@H]1NCc1ccccc1 (racemic) | 75.7 |
| O[C@@]1(C#Cc2ccccc2)CCCC[C@@H]1N1CC[C@@H]2CCCC[C@H]2C1 (racemic) | 66.7 |
| O[C@@]1(C#Cc2ccccc2)CCCC[C@@H]1N1CCc2ccccc2C1 (racemic) | 86 |
| O[C@@]1(C#Cc2ccccc2)CCCC[C@@H]1NCC1CCCC1 (racemic) | 54.8 |
| O[C@@]1(C#Cc2ccccc2)CCCC[C@@H]1NCc1ccc(F)cc1 (racemic) | 58.8 |
| O[C@@]1(C#Cc2ccccc2)CCCC[C@@H]1NCc1cccc(F)c1 (racemic) | 61.2 |
| O[C@@]1(C#Cc2ccccc2)CCCC[C@@H]1NCc1ccccc1Cl (racemic) | 96.1 |
| O[C@@]1(C#Cc2ccccc2)CCCC[C@@H]1NCc1ccccn1 (racemic) | 116 |
| O[C@@]1(C#Cc2ccccc2)CCCC[C@@H]1NCc1cccnc1 (racemic) | 63.4 |
| O[C@@]1(C#Cc2ccccc2)CCCC[C@@H]1NCc1ccco1 (racemic) | 103 |
| O[C@@]1(C#Cc2ccccc2)CCCC[C@@H]1NCc1ccncc1 (racemic) | 102 |
| O[C@@]1(C#Cc2ccccc2)CCOC[C@@H]1NCc1ccccc1 (racemic) | 85.2 |
| O[C@@]1(C#Cc2ccccc2F)CCCC[C@@H]1NCc1ccccc1 (racemic) | 80.7 |
